Assay results as given in ChEMBL document CHEMBL1148336, “3-Aminopyrazole inhibitors of CDK2/cyclin A as antitumor agents. 1. Lead finding” (J Med Chem, 2004).

Legend:
Rattus norvegicus [1] = assay: In vivo half-life period for compound after i.v. administration at a dose of 5 mg/kg was measured in rats; format: ADME, organism-based; parameters: dose 5 mg/kg, route intravenous; conditions: iv
In short: (§1)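 Male Sprague Dawley rats (~270), fasted overnight, received a single iv or oral dose in PEG400, 4% Tween 80/dextrose (60:40), three rats per route. Jugular/catheter blood was drawn predose and at 5, 15 and 30 min and 1, 2, 4, 6 and 24 h, and plasma was analysed by LC/MS/MS. Analysis was noncompartmental: Cmax/Tmax observed, AUC by linear trapezoidal rule, and F from dose-normalized oral/iv AUC.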

[2] = target: Fibroblast growth factor receptor 1 (Homo sapiens, UniProt P11362); assay: Inhibition of Fibroblast growth factor receptor 1
In short: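 Radiolabelled ATP at 2Km, substrate 5Km, 1% DMSO, compound 10 to 0.0015 μM, 30–90 min at room temperature. SPA capture.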

[3] = target: Tyrosine-protein kinase Lck (Homo sapiens, UniProt P06239); assay: Inhibition of p56 lck tyrosine kinase
In short: (§2)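 Radiometric kinase assay. Enzyme (0.7–100 nM) and substrate (5Km) incubated with ATP/33P-γ-ATP (2Km) and compound serially diluted 3-fold from 10 to 0.0015 μM, 1% DMSO, 30–90 min at room temperature. Product separated by SPA, Dowex or phosphocellulose filter, then counted.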

[4] = target: Insulin-like growth factor 1 receptor (Homo sapiens, UniProt P08069); assay: Inhibition of Insulin-like growth factor I receptor
In short: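 IGF1R (6 nM, insect-cell recombinant) phosphorylating IRStide in 50 mM Hepes pH 7.5, 3 mM MnCl2, 1 mM DTT, 3 μM NaVO3. 33P-ATP mix at 2Km, substrate 5Km, 1% DMSO. Compound in 3-fold series from 10 μM, 30–90 min at room temperature. SPA counting.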

[5] = target: Mitogen-activated protein kinase 1 (Homo sapiens, UniProt P28482); assay: Inhibition of Mitogen-activated protein kinase 1 activity
In short: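 ERK-2 at 3 nM (insect-cell recombinant) with MBP in Tris-HCl pH 7.4 10 mM, MgCl2 10 mM, DTT 7.4 mM. ATP/33P-γ-ATP 2Km, substrate 5Km, 1% DMSO, 10 to 0.0015 μM compound, 30–90 min at room temperature. Dowex resin (formate, pH 3) removed free ATP; supernatant counted.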

[6] = target: Serine/threonine-protein kinase PLK1 (Homo sapiens, UniProt P53350); assay: Inhibition of PLK1 kinase; in short: as §2
Rattus norvegicus [7] = species: Rattus norvegicus; assay: Metabolic rate for compound was observed in rat hepatocytes; format: ADME, Liver, Hepatocyte
In short: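 Compound at 1 μM was incubated with 10^6 rat hepatocytes in 1 mL Leibovitz's medium at 37 °C with shaking. Samples were taken at 0.5–90 min and quenched in ice-cold acetonitrile. Parent was quantified by LC/MS/MS, with hepatocyte-free controls and reference clearance drugs.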

[8] = Steady-state volume of distribution was evaluated for the compound after i.v. administration at a dose of 5 mg/kg was measured in rats; format: ADME, organism-based; parameters: dose 5 mg/kg, route intravenous; conditions: rat, in vivo, iv, read-out: Vss; in short: as §1
[9] = target: Mast/stem cell growth factor receptor Kit (Homo sapiens, UniProt P10721); assay: Inhibition of KIT kinase activity; in short: as §2
[10] = target: RAC-alpha serine/threonine-protein kinase (Homo sapiens, UniProt P31749); assay: Inhibition of Protein kinase B (Akt-1)
In short: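 Recombinant AKT-1 (insect cells), 5 nM, with AKTtide in 10 mM Tris-HCl pH 7.4, 10 mM MgCl2, 7.4 mM DTT. ATP/33P-γ-ATP at 2Km, substrate at 5Km, 1% DMSO. 3-fold dilutions from 10 μM, 30–90 min at room temperature. Dowex resin separation, supernatant radioactivity counted.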

[11] = target: Cyclin-dependent kinase 4/cyclin D1 (Homo sapiens, UniProt P11802)
Rattus norvegicus [12] = assay: In vivo maximum time required for clearance of compound after oral (po) administration at a dose of 10 mg/kg was measured in rats; format: ADME, organism-based; parameters: dose 10 mg/kg, route oral; in short: as §1
[13] = Total body clearance was evaluated for the compound after i.v. administration at a dose of 5 mg/kg was measured in rats; format: ADME, organism-based; parameters: dose 5 mg/kg, route intravenous; conditions: rat, in vivo, iv; in short: as §1
Rattus norvegicus [14] = assay: Maximal concentration in male Sprague-Dawley rats after 10 mg/kg oral dose; format: ADME, organism-based; parameters: dose 10 mg/kg, route oral; conditions: in vivo; in short: as §1
[15] = target: Inhibitor of nuclear factor kappa-B kinase subunit epsilon (Homo sapiens, UniProt Q14164); assay: Inhibition of IKKi (IKK epsilon) kinase activity; in short: as §2
[16] = target: Tyrosine-protein kinase Lyn (Homo sapiens, UniProt P07948); assay: Inhibition of Protein tyrosine kinase Lyn; in short: as §2
[17] = target: Cyclin-dependent kinase 5/CDK5 activator 1 (Homo sapiens, UniProt Q00535); assay: Inhibition of Cyclin-dependent kinase 5-p35nck5a; format: protein-complex assay
In short: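 Recombinant CDK5/p25 expressed in insect cells, used at 4 nM with histone H1 substrate (5Km) and ATP/33P-γ-ATP (2Km). Run in Tris-HCl pH 7.4 buffer with MgCl2 and DTT, 1% DMSO, for 30–90 min at room temperature. 3-fold dilutions from 10 to 0.0015 μM. Product captured on streptavidin SPA beads and counted.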

[18] = Ability of compound to bind to plasma protein was evaluated in HSA cells; format: ADME, cell-based; conditions: mouse, HSA cells (so in the source), read-out: PPB
In short: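 HPLC retention time measured on a column coupled with human serum albumin. Percent bound is assigned by comparing the retention time with those of known standards.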

[19] = target: Serine/threonine-protein kinase PAK 4 (Homo sapiens, UniProt O96013); assay: Inhibition of PAK4 kinase; in short: as §2
[20] = target: Vascular endothelial growth factor receptor 3 (Homo sapiens, UniProt P35916); assay: Inhibition of Vascular endothelial growth factor receptor 3; in short: as §2
[21] = In vivo retention time was evaluated for the compound after i.v. administration at a dose of 5 mg/kg was measured in rats; format: ADME, organism-based; parameters: dose 5 mg/kg, route intravenous; conditions: rat, iv; in short: as §1
[22] = target: Mitogen-activated protein kinase 14 (Homo sapiens, UniProt Q16539); assay: Inhibition of Mitogen-activated protein kinase p38 alpha; in short: as §2
[23] = target: Vascular endothelial growth factor receptor 2 (Homo sapiens, UniProt P35968); assay: Inhibition of VEGFR-2 kinase activity; in short: as §2
Rattus norvegicus [24] = assay: In vivo area under curve was determined for the compound after i.v. administration at a dose of 5 mg/kg in rats; format: ADME, organism-based; parameters: dose 5 mg/kg, route intravenous; conditions: iv; in short: as §1
[25] = target: Tyrosine-protein kinase ZAP-70 (Homo sapiens, UniProt P43403); assay: Inhibition of Zeta-chain (TCR) associated protein kinase 70 kDa (ZAP70); in short: as §2
Rattus norvegicus [26] = assay: In vivo half-life period for compound after oral (po) administration at a dose of 10 mg/kg was measured in rats; format: ADME, organism-based; parameters: dose 10 mg/kg, route oral; in short: as §1
[27] = target: Protein kinase C beta type (Homo sapiens, UniProt P05771); assay: Inhibition of Protein kinase C beta
In short: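 PKCβ was commercially sourced. It was used at 0.7–100 nM enzyme with substrate at 5Km and ATP/33P-γ-ATP at 2Km, 1% DMSO, and compound in 3-fold steps from 10 to 0.0015 μM, for 30–90 min at room temperature. Phosphorylated product was separated and counted. Four-parameter logistic IC50, mean of at least two experiments.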

Fibroblast growth factor receptor 1, sequence (P11362 whole entry): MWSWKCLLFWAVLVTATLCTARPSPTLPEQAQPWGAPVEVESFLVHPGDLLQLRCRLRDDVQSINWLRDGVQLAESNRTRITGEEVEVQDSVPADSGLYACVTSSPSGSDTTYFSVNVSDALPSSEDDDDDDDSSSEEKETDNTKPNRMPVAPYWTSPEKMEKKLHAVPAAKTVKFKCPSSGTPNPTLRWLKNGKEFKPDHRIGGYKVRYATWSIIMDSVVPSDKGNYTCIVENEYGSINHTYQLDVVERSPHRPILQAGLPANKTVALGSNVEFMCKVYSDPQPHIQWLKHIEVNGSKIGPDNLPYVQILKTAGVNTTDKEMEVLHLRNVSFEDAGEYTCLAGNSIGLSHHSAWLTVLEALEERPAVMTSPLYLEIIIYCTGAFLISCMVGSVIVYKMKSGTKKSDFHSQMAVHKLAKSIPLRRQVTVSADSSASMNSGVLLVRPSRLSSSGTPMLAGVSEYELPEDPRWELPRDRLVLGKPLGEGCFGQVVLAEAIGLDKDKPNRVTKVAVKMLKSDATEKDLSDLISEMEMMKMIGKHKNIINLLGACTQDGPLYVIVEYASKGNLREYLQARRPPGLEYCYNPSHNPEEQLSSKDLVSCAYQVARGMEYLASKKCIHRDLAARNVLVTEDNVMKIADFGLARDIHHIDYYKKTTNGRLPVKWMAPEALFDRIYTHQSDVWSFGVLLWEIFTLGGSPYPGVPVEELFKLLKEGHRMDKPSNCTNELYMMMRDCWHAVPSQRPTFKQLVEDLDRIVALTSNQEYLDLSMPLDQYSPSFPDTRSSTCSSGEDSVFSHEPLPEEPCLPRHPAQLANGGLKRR
Mast/stem cell growth factor receptor Kit, sequence (P10721 whole entry): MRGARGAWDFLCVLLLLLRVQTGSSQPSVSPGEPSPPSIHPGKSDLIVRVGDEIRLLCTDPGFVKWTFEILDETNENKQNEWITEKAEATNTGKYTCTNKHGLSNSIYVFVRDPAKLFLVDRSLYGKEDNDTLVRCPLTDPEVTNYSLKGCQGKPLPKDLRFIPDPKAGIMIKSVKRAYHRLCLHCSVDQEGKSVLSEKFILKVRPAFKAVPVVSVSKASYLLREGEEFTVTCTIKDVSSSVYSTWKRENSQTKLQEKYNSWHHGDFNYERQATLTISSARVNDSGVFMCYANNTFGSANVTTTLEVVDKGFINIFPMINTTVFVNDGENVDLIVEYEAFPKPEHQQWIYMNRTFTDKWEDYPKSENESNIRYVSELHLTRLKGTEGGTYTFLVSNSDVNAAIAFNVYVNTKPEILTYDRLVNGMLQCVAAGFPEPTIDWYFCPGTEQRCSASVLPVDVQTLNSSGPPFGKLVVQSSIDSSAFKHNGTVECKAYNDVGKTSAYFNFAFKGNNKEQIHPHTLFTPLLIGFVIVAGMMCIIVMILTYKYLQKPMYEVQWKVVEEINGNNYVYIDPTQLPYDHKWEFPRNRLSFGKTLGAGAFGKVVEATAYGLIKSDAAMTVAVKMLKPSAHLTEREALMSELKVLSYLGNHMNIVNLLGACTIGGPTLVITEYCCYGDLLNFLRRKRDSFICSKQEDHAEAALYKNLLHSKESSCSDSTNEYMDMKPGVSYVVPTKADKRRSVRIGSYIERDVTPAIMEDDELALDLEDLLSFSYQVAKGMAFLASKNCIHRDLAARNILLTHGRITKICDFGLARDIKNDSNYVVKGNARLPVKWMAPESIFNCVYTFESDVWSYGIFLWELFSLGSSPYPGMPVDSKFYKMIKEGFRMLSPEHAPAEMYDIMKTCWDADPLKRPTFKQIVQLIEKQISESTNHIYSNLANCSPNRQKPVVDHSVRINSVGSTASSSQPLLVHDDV
RAC-alpha serine/threonine-protein kinase, sequence (P31749 whole entry): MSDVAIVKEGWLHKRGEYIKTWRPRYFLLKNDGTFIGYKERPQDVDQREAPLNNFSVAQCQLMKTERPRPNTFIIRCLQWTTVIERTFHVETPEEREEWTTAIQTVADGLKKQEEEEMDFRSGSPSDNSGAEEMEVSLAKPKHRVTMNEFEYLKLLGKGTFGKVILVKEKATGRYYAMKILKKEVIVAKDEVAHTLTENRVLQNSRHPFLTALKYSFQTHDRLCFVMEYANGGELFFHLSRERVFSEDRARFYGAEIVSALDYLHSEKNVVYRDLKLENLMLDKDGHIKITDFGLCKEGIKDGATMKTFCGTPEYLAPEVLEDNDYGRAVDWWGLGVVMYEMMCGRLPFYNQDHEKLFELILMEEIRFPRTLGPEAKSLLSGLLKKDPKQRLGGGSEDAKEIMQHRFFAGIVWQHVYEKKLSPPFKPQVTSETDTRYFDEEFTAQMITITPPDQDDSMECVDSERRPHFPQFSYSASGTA
Serine/threonine-protein kinase PAK 4, sequence (O96013 whole entry): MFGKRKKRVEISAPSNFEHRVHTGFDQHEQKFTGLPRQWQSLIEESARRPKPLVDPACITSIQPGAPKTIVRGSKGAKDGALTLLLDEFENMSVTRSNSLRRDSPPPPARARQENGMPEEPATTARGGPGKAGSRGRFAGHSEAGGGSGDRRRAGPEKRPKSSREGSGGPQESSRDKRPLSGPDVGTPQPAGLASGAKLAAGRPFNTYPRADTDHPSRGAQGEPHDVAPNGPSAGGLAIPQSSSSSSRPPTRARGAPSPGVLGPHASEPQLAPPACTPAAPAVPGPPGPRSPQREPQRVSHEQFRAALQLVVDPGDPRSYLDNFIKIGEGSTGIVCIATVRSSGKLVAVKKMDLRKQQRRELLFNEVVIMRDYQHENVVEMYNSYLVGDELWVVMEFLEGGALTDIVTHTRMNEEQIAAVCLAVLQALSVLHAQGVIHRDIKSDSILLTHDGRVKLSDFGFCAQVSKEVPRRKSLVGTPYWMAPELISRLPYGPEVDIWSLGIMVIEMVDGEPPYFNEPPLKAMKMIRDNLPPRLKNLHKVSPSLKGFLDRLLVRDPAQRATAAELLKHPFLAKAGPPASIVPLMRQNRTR
Mitogen-activated protein kinase 14, sequence (Q16539 whole entry): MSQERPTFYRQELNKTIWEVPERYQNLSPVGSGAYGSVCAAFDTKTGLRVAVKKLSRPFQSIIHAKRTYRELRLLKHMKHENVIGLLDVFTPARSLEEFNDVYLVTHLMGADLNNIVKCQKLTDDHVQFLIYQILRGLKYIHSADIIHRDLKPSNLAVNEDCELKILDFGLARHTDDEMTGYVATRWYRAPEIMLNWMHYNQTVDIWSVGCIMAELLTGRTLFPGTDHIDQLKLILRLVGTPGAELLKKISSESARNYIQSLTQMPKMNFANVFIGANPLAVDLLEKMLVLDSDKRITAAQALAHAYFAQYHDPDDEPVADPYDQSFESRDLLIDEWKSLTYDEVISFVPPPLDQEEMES
Tyrosine-protein kinase ZAP-70, sequence (P43403 whole entry): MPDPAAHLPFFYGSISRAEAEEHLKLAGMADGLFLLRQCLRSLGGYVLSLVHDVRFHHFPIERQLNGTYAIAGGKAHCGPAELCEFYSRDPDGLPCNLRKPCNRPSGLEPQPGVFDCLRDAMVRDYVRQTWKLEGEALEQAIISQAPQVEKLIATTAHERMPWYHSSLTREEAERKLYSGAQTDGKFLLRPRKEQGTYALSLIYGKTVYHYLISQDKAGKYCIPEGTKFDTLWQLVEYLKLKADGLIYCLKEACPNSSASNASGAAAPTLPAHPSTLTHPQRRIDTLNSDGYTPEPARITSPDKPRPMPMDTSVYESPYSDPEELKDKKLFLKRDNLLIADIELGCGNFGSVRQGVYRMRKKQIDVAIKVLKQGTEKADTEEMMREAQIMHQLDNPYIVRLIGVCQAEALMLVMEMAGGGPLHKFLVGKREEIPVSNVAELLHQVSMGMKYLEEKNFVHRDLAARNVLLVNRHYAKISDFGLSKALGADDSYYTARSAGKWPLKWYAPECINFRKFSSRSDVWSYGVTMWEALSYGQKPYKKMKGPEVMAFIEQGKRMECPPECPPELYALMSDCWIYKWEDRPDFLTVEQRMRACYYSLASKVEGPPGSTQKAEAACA
Inhibitor of nuclear factor kappa-B kinase subunit epsilon, sequence (Q14164 whole entry): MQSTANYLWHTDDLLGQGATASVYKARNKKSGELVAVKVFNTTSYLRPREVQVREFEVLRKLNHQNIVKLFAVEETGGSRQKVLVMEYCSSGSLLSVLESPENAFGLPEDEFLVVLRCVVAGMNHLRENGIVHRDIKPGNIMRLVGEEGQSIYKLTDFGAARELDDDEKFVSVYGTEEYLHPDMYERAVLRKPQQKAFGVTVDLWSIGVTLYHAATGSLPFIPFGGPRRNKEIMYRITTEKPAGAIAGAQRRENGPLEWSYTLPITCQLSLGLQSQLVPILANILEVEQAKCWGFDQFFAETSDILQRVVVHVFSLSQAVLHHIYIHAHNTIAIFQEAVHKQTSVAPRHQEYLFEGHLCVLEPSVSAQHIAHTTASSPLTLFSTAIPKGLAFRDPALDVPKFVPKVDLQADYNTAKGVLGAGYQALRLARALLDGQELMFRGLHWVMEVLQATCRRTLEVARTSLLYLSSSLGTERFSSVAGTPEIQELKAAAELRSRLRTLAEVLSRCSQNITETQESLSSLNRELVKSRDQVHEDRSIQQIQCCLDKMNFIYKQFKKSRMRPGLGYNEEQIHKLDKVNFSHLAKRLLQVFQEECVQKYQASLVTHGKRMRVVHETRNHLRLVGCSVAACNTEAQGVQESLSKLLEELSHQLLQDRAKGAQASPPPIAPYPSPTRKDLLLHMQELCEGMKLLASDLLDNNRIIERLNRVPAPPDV
Mitogen-activated protein kinase 1, sequence (P28482 whole entry): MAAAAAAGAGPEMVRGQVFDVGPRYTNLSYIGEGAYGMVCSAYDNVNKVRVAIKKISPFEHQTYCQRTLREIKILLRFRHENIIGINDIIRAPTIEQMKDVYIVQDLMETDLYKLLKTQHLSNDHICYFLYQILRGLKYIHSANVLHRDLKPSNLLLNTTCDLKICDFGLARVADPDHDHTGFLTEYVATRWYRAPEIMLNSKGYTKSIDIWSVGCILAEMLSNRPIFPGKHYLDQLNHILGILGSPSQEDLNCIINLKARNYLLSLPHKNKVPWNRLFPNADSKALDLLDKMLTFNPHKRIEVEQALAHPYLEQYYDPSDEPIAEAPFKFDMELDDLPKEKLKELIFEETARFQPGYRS

T1/2 (Rattus norvegicus [1]): 1 h
IC50 [2]: > 10 µM
IC50 [3]: > 10 µM
IC50 [4]: > 10 µM
IC50 [5]: 4.6 µM
IC50 [6]: > 10 µM
Metabolic rate (Rattus norvegicus [7]): 27.8 mL/min/kg
Vd [8]: 1.06 L/kg
IC50 [9]: > 10 µM
IC50 [10]: > 10 µM
IC50 [11]: > 10 µM
T max (Rattus norvegicus [12]): 1.39 h
clearance [13]: 13.5 mL/min/kg
Cmax (Rattus norvegicus [14]): 9.63 µM
IC50 [15]: > 10 µM
IC50 [16]: > 10 µM
IC50 [17]: 0.114 µM
fraction unbound [18]: 0.01
IC50 [19]: > 10 µM
IC50 [20]: > 10 µM
MRT [21]: 1.31 h
IC50 [22]: > 10 µM
IC50 [23]: > 10 µM
AUC total (Rattus norvegicus [24]): 21.24 µM·h
IC50 [25]: > 10 µM
T1/2 (Rattus norvegicus [26]): 2.38 h
IC50 [27]: > 10 µM
SMILES: O=C(Cc1ccc2ccccc2c1)Nc1cc(C2CC2)n[nH]1
